Results collected from several papers.
Compare with care: the assays were run in different laboratories.
Target: Serine/threonine-protein kinase PAK 5 (PAK5, Homo sapiens, UniProt Q9P286)

SMILES | test | setting | measurement | value
CN(C)C(=O)Cn1cc(-c2nc(C3(c4ccc(-c5cnc(N)nc5)cc4)CC3)no2)cn1 | cell-free assay, competition with immobilised ligand | 1 µM | remaining binding | 88%
CC(C)(C)C(=O)c1sc(NC2CCCCC2)nc1N | enzyme activity, inhibitor | 10 µM | remaining activity | 110%
Cc1ccc(NC(=O)c2ccc(C)c(C(F)(F)F)c2)cc1C#Cc1nn(C2CCC(O)CC2)c2ncnc(N)c12 (centres unmarked) | cell-free assay | 10 µM | remaining signal | 89%
Cc1ccc(C(=O)NCc2ccsc2)cc1C#Cc1cn(C(C)C)c2ncnc(N)c12 | enzyme activity, inhibitor | 1 µM | activity vs control | 105%
Cc1ccc(Nc2nccc(N(C)c3ccc4c(C)n(C)nc4c3)n2)cc1S(N)(=O)=O | cell-free assay, inhibitor | 0.5 µM | remaining signal | 95.4%
CCC(=N\O)/C(C)=C/c1ccc(F)cc1 | cell-free assay, competition with immobilised ligand | 1 µM | remaining binding | 100%
COc1cc(Nc2cnc(C#N)c(O[C@H](C)CN(C)C)n2)ncc1-c1cnn(C)c1 | enzyme activity, inhibitor, radiometric | 1 µM | remaining activity | 93%
COc1cc2ncnc(Nc3ccc(Oc4ccccc4)cc3C)c2cc1OC | enzyme activity, inhibitor | 1 µM | inhibition | 1%
N#CCCc1ccc2c(c1)-c1[nH]c3ccc([N+](=O)[O-])cc3c1CC(=O)N2 | cell-free assay | 0.5 µM | remaining signal | 60.3%
CN(C)c1nccc(-c2cnc3ncccn23)n1 | binding | 1 µM | remaining binding | 78%
FC(F)(F)Oc1cccc(-c2cnc3ccc(-c4ccncc4)nn23)c1 | enzyme activity, inhibitor, radiometric | 5 µM | activity vs control | 62%
CCCOc1ccc(OC)c(F)c1C(=O)c1ccc(C(=O)N[C@@H]2CNC[C@H]2NC(=O)c2ccc3[nH]ncc3c2)cc1 | enzyme activity, inhibitor | 10 µM | remaining activity | 85%
Nc1c(C(=O)NCc2ccc(C(=O)NCCCC3CCCCC3)cc2)cnn1-c1ccccc1 | cell-free assay, competition with immobilised ligand | 0.1 µM | remaining binding | 100%
Cc1cnc(NC2CCOCC2)nc1-n1cnc(C(=O)NC(CN)c2cc(F)cc(Cl)c2)c1 (centres unmarked) | enzyme activity, inhibitor, radiometric | 1 µM | remaining activity | 83%
CC(C)(O)[C@H]1CC[C@H](Nc2ccc3ncc(-c4cccc(C(F)(F)F)c4)n3n2)CC1 | enzyme activity, inhibitor | 1 µM | remaining activity | 98.1%
CN1CCN(c2cnc3c(C4CCN(C(=O)c5ccc(OC(F)(F)F)cc5N)CC4)ncnc3c2)CC1 | cell-free assay, competition with immobilised ligand | 1 µM | remaining binding | 100%
Cc1cc(NC(=O)c2cccc3cc(-c4cccc5[nH]nc(N)c45)ccc23)ccc1F | enzyme activity, inhibitor | 0.1 µM | activity vs control | 88%
Cn1nc(C(=O)NCc2ccc(C(=O)O)cc2)cc1-c1ccc2[nH]ccc2c1 | cell-free assay, competition with immobilised ligand | 0.1 µM | remaining binding | 62%
CC(C)(C)c1nc(-c2cccc(NS(=O)(=O)c3c(F)cccc3F)c2F)c(-c2ccnc(N)n2)s1 | enzyme activity, inhibitor, radiometric | 1 µM | remaining activity | 78%
COc1cc(/C=C/C(=O)CC(=O)/C=C/c2ccc(O)c(OC)c2)ccc1O | enzyme activity, inhibitor | 1 µM | activity vs control | 108%
CNC(=O)c1cc(Oc2ccc(NC(=O)Nc3ccc(Cl)c(C(F)(F)F)c3)cc2)ccn1 | enzyme activity, inhibitor | 0.3 µM | inhibition | -18%
O=C(Nc1cnn(-c2csc(C(=O)NC3COC3)c2)c1)Nc1ccccc1Cl | enzyme activity, inhibitor | 5 µM | remaining activity | 92.1%
FC(F)c1nc2ccccc2n1-c1nc(N2CCOCC2)nc(N2CCOCC2)n1 | enzyme activity, inhibitor | 10 µM | remaining activity | 84%
O=C1NC(c2ccccn2)Sc2ccccc21 (centres unmarked) | cell-free assay, competition with immobilised ligand | 1 µM | remaining binding | 94%
O=C1NC(=O)c2cc(Nc3ccc(F)cc3)c(Nc3ccc(F)cc3)cc21 | cell-free assay | 0.5 µM | remaining signal | 96.4%
Cc1nccc(COC(=O)N2C[C@@H]3[C@@H](CNC(=O)c4ccc5[nH]nnc5c4)[C@@H]3C2)n1 | cell-free assay, competition with immobilised ligand | 1 µM | remaining binding | 92%
Nc1ncnc2occ(-c3ccc(NC(=O)Nc4cc(C(F)(F)F)ccc4F)cc3)c12 | cell-free assay, inhibitor | 20 µM | remaining signal | 60%
Cc1c[nH]c2nccc(Oc3c(F)cc(Nc4cc(Cl)nc(N)n4)cc3F)c12 | cell-free assay, competition with immobilised ligand | 0.1 µM | remaining binding | 92%
CCN(CC)CCNC(=O)c1c(C)[nH]c(/C=C2\C(=O)Nc3ccc(F)cc32)c1C | enzyme activity, inhibitor | 0.3 µM | inhibition | -4%
